Assay [1] deals with T1, Prostaglandin G/H synthase 1 (Homo sapiens, UniProt P23219). Description: Inhibition of COX-1 (unknown origin) using arachidonic acid as substrate preincubated for 2 mins followed by substrate addition in presence of TMPD by spectrophotometric analysis. Also noted: concentration or dose not given beside the values. The method, boiled down: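 COX-1 with heme in 0.1 M Tris-HCl pH 8.0; arachidonic acid starts the reaction and the TMPD oxidation rate is read at 590 nm over 2 min.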
T1 sequence (P23219 whole entry): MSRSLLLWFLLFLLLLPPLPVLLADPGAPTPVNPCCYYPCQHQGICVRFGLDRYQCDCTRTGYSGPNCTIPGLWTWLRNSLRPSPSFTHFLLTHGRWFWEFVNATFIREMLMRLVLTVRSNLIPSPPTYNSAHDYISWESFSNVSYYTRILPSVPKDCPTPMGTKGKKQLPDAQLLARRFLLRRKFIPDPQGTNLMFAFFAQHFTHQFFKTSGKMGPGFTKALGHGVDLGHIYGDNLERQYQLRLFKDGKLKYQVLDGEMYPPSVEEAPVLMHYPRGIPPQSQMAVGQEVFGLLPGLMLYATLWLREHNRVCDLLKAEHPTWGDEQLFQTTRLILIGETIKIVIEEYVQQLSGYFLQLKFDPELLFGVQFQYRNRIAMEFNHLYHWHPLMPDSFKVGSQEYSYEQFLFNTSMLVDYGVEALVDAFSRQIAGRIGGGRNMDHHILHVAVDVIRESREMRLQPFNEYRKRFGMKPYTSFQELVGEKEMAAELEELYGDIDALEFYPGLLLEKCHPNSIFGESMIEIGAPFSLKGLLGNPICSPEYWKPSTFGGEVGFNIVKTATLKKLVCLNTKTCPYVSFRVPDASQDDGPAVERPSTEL

Assay [2] addresses T2, Prostaglandin G/H synthase 2 (Homo sapiens, UniProt P35354).
T2 sequence (P35354 whole entry): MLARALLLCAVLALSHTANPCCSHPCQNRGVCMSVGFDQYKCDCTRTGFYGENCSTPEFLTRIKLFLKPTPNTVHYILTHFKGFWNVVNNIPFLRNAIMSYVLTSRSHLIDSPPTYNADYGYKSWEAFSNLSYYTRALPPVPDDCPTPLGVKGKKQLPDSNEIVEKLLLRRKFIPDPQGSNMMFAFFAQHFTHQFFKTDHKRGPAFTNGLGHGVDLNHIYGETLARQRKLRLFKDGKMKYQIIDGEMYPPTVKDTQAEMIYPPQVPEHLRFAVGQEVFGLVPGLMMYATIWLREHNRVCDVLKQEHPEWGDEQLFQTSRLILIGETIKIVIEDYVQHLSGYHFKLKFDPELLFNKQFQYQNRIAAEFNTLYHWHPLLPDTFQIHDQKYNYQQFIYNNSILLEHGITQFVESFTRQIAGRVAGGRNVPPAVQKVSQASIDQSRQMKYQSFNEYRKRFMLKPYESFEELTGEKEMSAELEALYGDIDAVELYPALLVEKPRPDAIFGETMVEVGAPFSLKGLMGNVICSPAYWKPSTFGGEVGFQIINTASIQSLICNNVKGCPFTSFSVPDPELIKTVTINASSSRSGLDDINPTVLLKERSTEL
As to the kind of experiment: Inhibition of COX-2 (unknown origin) using arachidonic acid as substrate preincubated for 2 mins followed by substrate addition in presence of TMPD by spectrophotometric analysis relative to control.

Another assay has as its system Mus musculus. Description: Antinociceptive activity in Swiss albino mouse assessed as reduction in phenylbenzoquinone-induced abdominal constrictions at 1.8 to 7.8 mg/kg, ip pretreated for 25 mins followed by phenylbenzoquinone treatment measured after 5 mins by writhing test. It counts as functional, Abdomen. Also noted: scale not given: the % may be the effect or the level left.

In assay [3] the target is T1, Prostaglandin G/H synthase 1. Description: Increase in COX-1 (unknown origin) enzyme activity using arachidonic acid as substrate preincubated for 10 mins followed by substrate addition in presence of TMPD by spectrophotometric analysis relative to control. In a few lines: (§1)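 COX-1 in 0.1 M Tris-HCl pH 8.0 with heme; colorimetric read of TMPD oxidation at 590 nm after arachidonic acid starts the reaction. Activity is taken at 10 min of incubation with compound and given as E/E0 against enzyme with solvent only (methanol, ethanol or DMSO). Triplicates; paired t test.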

For assay [4] the target is unchanged. Description: Inhibition of COX-1 (unknown origin) using arachidonic acid as substrate preincubated for 10 mins followed by substrate addition in presence of TMPD by spectrophotometric analysis relative to control. The method, boiled down:
as §1

For the molecule `Cc1cc(C)c2c(=O)n(CCCC(=O)O)sc2n1`, the inhibition (usually the share of the control response that was lost under treatment) in assay [1] was 25 to 40%. The figures for the IC50 in assay [1] (read-out: IC50) and in assay [2] (read-out: IC50) were 235 µM and 302 µM, respectively.
In the case of `Cc1cc(C)c2c(=O)n(CN3CCN(C4CCCCC4)CC3)sc2n1`, the figures for the Activity (in the assay on Mus musculus; in assay [3]) were greater than 50% and 3 to 7%, respectively. For the same molecule, the IC50 in assay [1] (read-out: pIC50 (converted)) is 372 to 661 µM; in assay [2] (read-out: IC50), 359 µM.
As to `Cc1cc(C)c2c(OCCCC(=O)N3CCN(c4cccc(Cl)c4)CC3)nsc2n1`, the IC50 in assay [1] (read-out: IC50) is 818 µM; in assay [1] (read-out: pIC50 (converted)), 380 µM; in assay [2] (read-out: pIC50 (converted)), 4570 µM.
Turning to `Cc1cc(C)c2c(=O)n(CCCN3CCN(c4cccc(Cl)c4)CC3)sc2n1`, in the assay with Mus musculus, the Activity was greater than 50%. The IC50 in assay [1] (read-out: IC50) was 816 µM; in assay [1] (read-out: pIC50 (converted)), 513 to 525 µM.
Take `CCC(C(=O)N1CCN(c2ccccc2)CC1)n1sc2nc(C)cc(C)c2c1=O` (stereo unspecified): the inhibition lay within 25 to 40% in assay [1] and 18 to 30% in assay [4]. Moreover, the IC50 in assay [1] (read-out: IC50) was 154 µM; in assay [1] (read-out: pIC50 (converted)) it was 138 µM; in assay [2] (read-out: IC50) it was 344 µM.
`Cc1cc(C)c2c(=O)n(CCC(=O)N3CCN(c4cccc(Cl)c4)CC3)sc2n1`: the IC50 came out at 242 µM in assay [1] (read-out: IC50) and 388 µM in assay [2] (read-out: IC50).
As for `Cc1cc(C)c2c(OCCCC(=O)N3CCN(c4ccccc4)CC3)nsc2n1`, the Activity in assay [3] was 3 to 7%. In assay [1] (read-out: pIC50 (converted)), the IC50 was 1550 µM.
With `Cc1cc(C)c2c(OC(C)C(=O)O)nsc2n1` (stereo unspecified), in assay [1], the inhibition was 25 to 40%. For the same molecule, the IC50 in assay [1] (read-out: IC50) stood at 229 µM; in assay [2] (read-out: IC50), 327 µM.
Consider `Cc1cc(C)c2c(OCCCC(=O)O)nsc2n1`, for which the inhibition in assay [1] was 25 to 40%. In addition, the IC50 in assay [1] (read-out: IC50) is 248 µM; in assay [2] (read-out: IC50), 269 µM; in assay [2] (read-out: pIC50 (converted)), 245 µM.
On to `Cc1cc(C)c2c(=O)n(CN3CCN(c4ccccc4F)CC3)sc2n1`, for which, in the assay with Mus musculus, the Activity was greater than 50%. Further, the inhibition was in the range of 25 to 40% in assay [1] and 18 to 30% in assay [4]. Further, the IC50 is 156 µM in assay [1] (read-out: IC50), 141 µM in assay [1] (read-out: pIC50 (converted)) and 1260 µM in assay [2] (read-out: pIC50 (converted)).
Turning to `Cc1cc(C)c2c(=O)n(CCCC(=O)N3CCN(c4ccccc4)CC3)sc2n1`, the IC50 in assay [1] (read-out: IC50) came out at 349 µM; in assay [2] (read-out: IC50), 459 µM.
Take `COc1cc2c(cc1OC)CN(C(=O)CCn1sc3nc(C)cc(C)c3c1=O)CC2`: the IC50 in assay [1] (read-out: IC50) was 497 µM; in assay [2] (read-out: IC50), 303 µM; in assay [2] (read-out: pIC50 (converted)) it was 288 µM.
As to `Cc1cc(C)c2c(=O)n(CN(C)CCNc3ccccc3)sc2n1`, the Activity with Mus musculus is given as greater than 50%. Besides, the values for the IC50 in assay [1] (read-out: IC50), in assay [2] (read-out: IC50) and in assay [2] (read-out: pIC50 (converted)) were 219 µM, 494 µM and 5250 µM, respectively. Also, the inhibition in assay [4] fell in the range of 18 to 30%.
With `Cc1cc(C)c2c(=O)n(CCCC(=O)N3CCN(c4cccc(Cl)c4)CC3)sc2n1`, the IC50 in assay [1] (read-out: IC50) came to 722 µM.
With `CN1C(C(=O)Nc2ccccn2)=C(O)c2ccccc2S1(=O)=O`, in assay [3], the Activity amounted to 11%.
Consider `Cc1cc(C)c2c(=O)n(CCC(=O)N3CCN(c4ccccc4)CC3)sc2n1`, for which the inhibition in assay [1] lay within 25 to 40%; in assay [4], 18 to 30%. Further, the IC50 in assay [1] (read-out: IC50) came to 207 µM; in assay [2] (read-out: IC50), 368 µM.
Regarding `O=C(CCn1sc2ccccc2c1=O)N1CCN(c2cccc(Cl)c2)CC1`, the IC50 was 331 µM in assay [1] (read-out: IC50), 302 µM in assay [1] (read-out: pIC50 (converted)) and 130 µM in assay [2] (read-out: IC50).
With `Cc1cc(C)c2c(=O)n(CC(=O)N3CCN(c4cccc(Cl)c4)CC3)sc2n1`, the IC50 in assay [1] (read-out: IC50) was 375 µM; in assay [2] (read-out: IC50), 605 µM.

Source of the values: ChEMBL document CHEMBL3868617, “Synthesis, COX-1/2 inhibition activities and molecular docking study of isothiazolopyridine derivatives” (Bioorg Med Chem, 2017).
